Measurements published in ChEMBL document CHEMBL4145639, “Cytochalasans Produced by the Coculture of Aspergillus flavipes and Chaetomium globosum” (J Nat Prod, 2018).
Blank lines part the entries; values can stand above or below the compound they belong to. Activity calls are given as the source filed them. The calls are words filed in the database; no cut-off is given here.

How the values were obtained:
Staphylococcus aureus = test: Antimicrobial activity against Staphylococcus aureus by agar well diffusion method; type: functional, organism-based
Outline: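 Agar-well diffusion against S. aureus (Gram-positive) and a Gram-negative organism the paper calls C. bacillus. Cefotaxime sodium and tetracycline served as positive controls, with solvent DMSO as the negative control.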

Escherichia coli = test: Antimicrobial activity against Escherichia coli by agar well diffusion method
Murine T-cell line = test: Immunomodulatory activity in Kunming mouse T cells assessed as inhibition of ConA-induced cell proliferation at 40 uM after 48 hrs by MTT assay; type: functional, cell-based
Outline: (§1)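 Splenocytes came from three male KM mice (25 g), seeded at 5 × 10^5 cells/well. Stimulation was 5 μg/mL ConA (T cells) or 10 μg/mL LPS (B cells), with compounds in DMSO at final 40 μM. After 48 h culture, MTT was read at 570 nm. Stimulated and unstimulated controls set baseline proliferation.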

B-cell line = test: Immunomodulatory activity in Kunming mouse B cells assessed as inhibition of LPS-induced cell proliferation at 40 uM after 48 hrs by MTT assay; type: functional, cell-based; outline: as §1
MCF7 = test: Antiproliferative activity against human MCF7 cells after 48 hrs by MTT assay; type: functional, cell-based; details: MCF7, 48 h
Outline: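 Cells were grown in RPMI 1640 with 10% FBS, penicillin and streptomycin at 37 °C in 5% CO2 and seeded at 5000 cells/well. Compounds (50, 25, 12.5, 6.25, 3.12, 1.56 μM; final DMSO 0.5%) were added 24 h later and incubated 48 h. MTT was added for 4 h, cells lysed in SDS/isopropanol/HCl, and A570 read. Runs were triplicate, with doxorubicin as positive control. IC50 came from means ± SEM.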

SMILES: C/C1=C\[C@@H](C)C/C=C/[C@H]2[C@H](O)[C@@]3(C)O[C@@]4(CC(=O)c5ccccc5N)NC(=O)[C@]2(C(=O)CC[C@H](O)C1=O)[C@H]4[C@@H]3C
Activity (Staphylococcus aureus): inactive
Activity (Escherichia coli): inactive
inhibition (Murine T-cell line): Active

SMILES: C/C1=C\[C@H]2C=C(CO)[C@@H](C)[C@H]3[C@H](CC(C)C)NC(=O)[C@]32C(=O)CCC(=O)[C@@H](O)CC1
Activity (Staphylococcus aureus): inactive
Activity (Escherichia coli): inactive
inhibition (Murine T-cell line): Active

SMILES: C/C1=C\[C@H]2C=C(CO)[C@@H](C)[C@H]3[C@H](CC(C)C)NC(=O)[C@]32C(=O)CCC(=O)[C@H](O)CC1
inhibition (B-cell line): Active
Activity (Staphylococcus aureus): inactive
Activity (Escherichia coli): inactive

SMILES: C/C1=C\[C@H]2C=C(CO)[C@@H](C)[C@H]3[C@H](CC(C)C)NC(=O)[C@]32C(=O)CC[C@@H](O)C(=O)CC1
Activity (Staphylococcus aureus): inactive
Activity (Escherichia coli): inactive
inhibition (Murine T-cell line): Active

SMILES: C/C1=C\[C@H]2C=C(CO)[C@@H](C)[C@H]3[C@H](CC(C)C)NC(=O)[C@]32C(=O)CC[C@H](O)C(=O)CC1
Activity (Staphylococcus aureus): inactive
Activity (Escherichia coli): inactive
inhibition (Murine T-cell line): Active

SMILES: C/C1=C\[C@@H](C)C/C=C/[C@H]2[C@@H]3O[C@]3(C)[C@@H](C)[C@H]3[C@H](C(O)c4c[nH]c5ccccc45)NC(=O)[C@]32C(=O)CC[C@H](O)C1=O (stereo in doubt; 5)
Activity (Staphylococcus aureus): inactive
Activity (Escherichia coli): inactive
inhibition (Murine T-cell line): Active

SMILES: C/C1=C\[C@@H](C)C/C=C/[C@H]2[C@@H]3O[C@]3(C)[C@@H](C)[C@H]3[C@H](C(O)c4c[nH]c5ccccc45)NC(=O)[C@]32C(=O)CC[C@H](O)C1=O (stereo in doubt; 6)
inhibition (B-cell line): Active
Activity (Staphylococcus aureus): inactive
Activity (Escherichia coli): inactive
inhibition (Murine T-cell line): Active

SMILES: C=C1[C@@H](C)[C@H]2[C@H](C(OC)c3c[nH]c4ccccc34)NC(=O)[C@]23C(=O)CC[C@H](O)C(=O)/C(C)=C/[C@@H](C)C/C=C/[C@H]3[C@@H]1O (stereo in doubt; 7)
inhibition (B-cell line): Active
Activity (Staphylococcus aureus): inactive
Activity (Escherichia coli): inactive
inhibition (Murine T-cell line): Active

IC50 (MCF7): 20.7 µM
SMILES: C=C1[C@@H](C)[C@H]2[C@H](C(OC)c3c[nH]c4ccccc34)NC(=O)[C@]23C(=O)CC[C@H](O)C(=O)/C(C)=C/[C@@H](C)C/C=C/[C@H]3[C@@H]1O (stereo in doubt; 8) [listing 1 of 2 here]

SMILES: C=C1[C@@H](C)[C@H]2[C@H](C(OC)c3c[nH]c4ccccc34)NC(=O)[C@]23C(=O)CC[C@H](O)C(=O)/C(C)=C/[C@@H](C)C/C=C/[C@H]3[C@@H]1O (stereo in doubt; 8) [listing 2 of 2 here]
inhibition (B-cell line): Active
Activity (Staphylococcus aureus): inactive
Activity (Escherichia coli): inactive
inhibition (Murine T-cell line): Active

SMILES: COC(c1c[nH]c2ccccc12)[C@@H]1NC(=O)[C@@]23C(=O)CC[C@H](O)C(=O)/C(C)=C/[C@@H](C)C/C=C/[C@H]2[C@H](O)C(C)=C(C)[C@@H]13 (stereo in doubt; 9)
inhibition (B-cell line): Active
Activity (Staphylococcus aureus): inactive
Activity (Escherichia coli): inactive
inhibition (Murine T-cell line): Active

SMILES: COC(c1c[nH]c2ccccc12)[C@@H]1NC(=O)[C@@]23C(=O)CC[C@H](O)C(=O)/C(C)=C/[C@@H](C)C/C=C/[C@H]2[C@H](O)C(C)=C(C)[C@@H]13 (stereo in doubt; 10)
inhibition (B-cell line): Active
Activity (Staphylococcus aureus): inactive
Activity (Escherichia coli): inactive

IC50 (MCF7): 27.9 µM
SMILES: C/C1=C\[C@@H](C)C/C=C/[C@H]2[C@H](O)[C@@]3(C)O[C@@]4(CC56OC5Nc5ccccc56)NC(=O)[C@]2(C(=O)CC[C@H](O)C1=O)[C@H]4[C@@H]3C (stereo in doubt; 11) [listing 1 of 2 here]

SMILES: C/C1=C\[C@@H](C)C/C=C/[C@H]2[C@H](O)[C@@]3(C)O[C@@]4(CC56OC5Nc5ccccc56)NC(=O)[C@]2(C(=O)CC[C@H](O)C1=O)[C@H]4[C@@H]3C (stereo in doubt; 11) [listing 2 of 2 here]
Activity (Staphylococcus aureus): inactive
Activity (Escherichia coli): inactive

SMILES: C/C1=C\[C@@H](C)C/C=C/[C@H]2[C@H](O)[C@@]3(C)O[C@@]4(CC56OC5Nc5ccccc56)NC(=O)[C@]2(C(=O)CC[C@H](O)C1=O)[C@H]4[C@@H]3C (stereo in doubt; 12)
Activity (Staphylococcus aureus): inactive
Activity (Escherichia coli): inactive
inhibition (Murine T-cell line): Active
